Active and inactive are the calls of the source. No cut-off for these calls is given here.
Experiments:
[1] = target: Speckle-type POZ protein (Homo sapiens) (UniProt O43791); assay: Inhibition of SPOP signalling in human A498 cells assessed as reduction in ERK phosphorylation at 0.5 to 10 uM incubated for 12 hrs by Western blot analysis; type: cell-based
Procedure, shortened: (§1)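 Cells exposed 12 hr to inhibitor at graded concentrations, RIPA lysates normalized by BCA. 12% SDS-PAGE, nitrocellulose transfer, milk block, primary antibody at 4 °C overnight, HRP secondary, ECL. GAPDH loading control.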

[2] = target: Speckle-type POZ protein (Homo sapiens) (UniProt O43791); assay: Inhibition of SPOP signalling in human OS-RC2 cells assessed as effect on total AKT level at 0.5 to 15 uM incubated for 12 hrs by Western blot analysis; type: cell-based; procedure, shortened: as §1
[3] = target: Speckle-type POZ protein (Homo sapiens) (UniProt O43791); assay: Inhibition of SPOP signalling in human A498 cells assessed as effect on total ERK level at 0.5 to 10 uM incubated for 12 hrs by Western blot analysis; type: cell-based; procedure, shortened: as §1
NCI-H1299 = assay: Cytotoxicity against human H1299 cells assessed as reduction in cell viability incubated for 72 hrs by MTT assay; type: cell-based; conditions: NCI-H1299, 72 h
Procedure, shortened: (§2)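 Cells maintained in DMEM/10% FBS at 37 °C, 5% CO2. Cell proliferation quantified by MTT after 72 hr compound exposure, A490 read. Untreated cells = 100%. Mean ± SD, n = 3.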

[4] = Solubility of compound in cell culture medium in presence of 0.2 % DMSO; type: physicochemical
Procedure, shortened: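 Solubility determined in cell culture medium containing 0.2% DMSO.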

[5] = target: T1, Speckle-type POZ protein/PTEN (Homo sapiens) (UniProt P60484+O43791); assay: Inhibition of SPOP/PTEN interaction in human HEK293T cells assessed as reduction in PTEN level incubated for 8 hrs by Western blot analysis; type: cell-based
[6] = target: Speckle-type POZ protein (Homo sapiens) (UniProt O43791); assay: Binding affinity to recombinant N-terminal GST/His-tagged SPOP (unknown origin) MATH binding domain expressed in Escherichia coli BL21 (DE3) assessed as change in melting temperature at 10 fold compound by SYPRO Orange dye based differential scanning fluorimetry (reference value: -1.7 degreeC)
[7] = target: Speckle-type POZ protein (Homo sapiens) (UniProt O43791); assay: Binding affinity to recombinant N-terminal GST/His-tagged SPOP (unknown origin) MATH binding domain expressed in Escherichia coli BL21 (DE3) assessed as change in melting temperature at 1 fold compound by SYPRO Orange dye based differential scanning fluorimetry (reference value: -1.7 degreeC)
[8] = Selectivity index, ratio of IC50 for human Hs766T to IC50 for human A498 cells
[9] = target: T1, Speckle-type POZ protein/PTEN (Homo sapiens); assay: Inhibition of SPOP/PTEN interaction in human A498 cells assessed as increase in SPOP level at 1 to 50 uM incubated for 20 mins by DARTS based Western blot analysis; type: cell-based
Procedure, shortened: (§3)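 DARTS. Lysates of 1×10⁶ cells in TNC buffer, 120 μg per tube, incubated with compound at 0, 1, 5, 10 or 50 μM for 20 min at rt. Pronase digestion 10 min at rt (1:1000 for A498, 1:2000 for OS-RC-2), stopped with protease inhibitors, then SPOP western blot. Triplicate experiments.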

HK-2 = assay: Cytotoxicity against human HK2 cells assessed as reduction in cell viability incubated for 72 hrs by MTT assay; type: cell-based; conditions: HK-2, 72 h
[10] = target: Speckle-type POZ protein (Homo sapiens) (UniProt O43791); assay: Inhibition of SPOP signalling in human OS-RC2 cells assessed as effect of PTEN mRNA expression at 1 to 10 uM incubated for 12 hrs by qRT-PCR analysis; type: cell-based
A498 [11] = assay: Antiproliferative activity against human A498 cells assessed as reduction in cell viability incubated for 72 hrs by MTT assay; type: functional, cell-based; conditions: A498, 72 h
Procedure, shortened: (§4)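 MTT read-out. Cells seeded at 1,000-2,200/well, grown 12 hr at 37 °C before compound, then exposed 72 hr. MTT for 4 hr, formazan dissolved in DMSO, A490 read. Untreated cells = 100% proliferation. IC50 quantitated; mean ± SD, n = 3.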

A498 [12] = assay: Antiproliferative activity against human A498 cells assessed as reduction in cell viability at 30 uM incubated for 72 hrs by MTT assay relative to control; type: functional; conditions: A498, 72 h
Procedure, shortened: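 MTT read-out. Cells seeded at 1,000-2,200/well, grown 12 hr at 37 °C, then compound added for 72 hr. MTT for 4 hr, formazan dissolved in DMSO, absorbance at 490 nm. Untreated-cell OD taken as 100% proliferation; inhibition reported at 30 μM.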

[13] = target: T1, Speckle-type POZ protein/PTEN (Homo sapiens); assay: Inhibition of SPOP/PTEN interaction in human OS-RC2 cells assessed as increase in SPOP level at 1 to 50 uM incubated for 20 mins by DARTS based Western blot analysis; type: cell-based; procedure, shortened: as §3
[14] = Selectivity index, ratio of IC50 for human U251 to IC50 for human A498 cells
OS-RC-2 [15] = assay: Inhibition of colony formation in human OS-RC2 cells at 1 to 5 uM incubated for 12 days by crystal violet dye based assay; type: functional, cell-based
Procedure, shortened: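 Cells seeded at 1,000/well, grown 12 days at 37 °C, 5% CO2, medium renewed every 3 days. Fixed with 10% acetic acid/10% methanol for 15 min, stained with 1% crystal violet for 10 min.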

[16] = target: Speckle-type POZ protein (Homo sapiens) (UniProt O43791); assay: Inhibition of SPOP signalling in human A498 cells assessed as accumulation of DUSP7 incubated for 12 hrs by Western blot analysis; type: cell-based; procedure, shortened: as §1
[17] = target: Speckle-type POZ protein (Homo sapiens) (UniProt O43791); assay: Binding affinity to recombinant N-terminal GST/His-tagged MATH binding domain SPOP (unknown origin) expressed in Escherichia coli BL21 (DE3) assessed as change in melting temperature at 10 fold compound incubated for 15 mins by nano differential scanning fluorimetry (reference value: -1.7 degreeC)
Hs 766 = assay: Cytotoxicity against human Hs766T cells assessed as reduction in cell viability incubated for 72 hrs by MTT assay; type: cell-based; conditions: Hs 766, 72 h; procedure, shortened: as §2
[18] = target: Speckle-type POZ protein (Homo sapiens) (UniProt O43791); assay: Binding affinity to recombinant N-terminal GST/His-tagged SPOP (unknown origin) MATH binding domain expressed in Escherichia coli BL21 (DE3) assessed as change in melting temperature at 5 fold compound by SYPRO Orange dye based differential scanning fluorimetry (reference value: -1.7 degreeC)
[19] = target: Speckle-type POZ protein (Homo sapiens) (UniProt O43791); assay: Inhibition of SPOP signalling in human A498 cells assessed as effect on total AKT level at 0.5 to 10 uM incubated for 12 hrs by Western blot analysis; type: cell-based; procedure, shortened: as §1
[20] = Selectivity index, ratio of IC50 for human H1299 to IC50 for human A498 cells
[21] = target: Speckle-type POZ protein (Homo sapiens) (UniProt O43791); assay: Binding affinity to recombinant N-terminal GST/His-tagged SPOP (unknown origin) (23 to 337 residues) expressed in Escherichia coli BL21 (DE3) assessed as change in melting temperature at 5 fold compound incubated for 15 mins by nano differential scanning fluorimetry (reference value: -1.9 degreeC)
[22] = Selectivity index, ratio of IC50 for human A549 to IC50 for human A498 cells
[23] = target: Speckle-type POZ protein (Homo sapiens) (UniProt O43791); assay: Inhibition of SPOP signalling in human OS-RC2 cells assessed as accumulation of DUSP7 incubated for 12 hrs by Western blot analysis; type: cell-based; procedure, shortened: as §1
OS-RC-2 [24] = assay: Antiproliferative activity against human OS-RC2 cells assessed as reduction in cell viability incubated for 72 hrs by MTT assay; type: functional, cell-based; conditions: OS-RC-2, 72 h; procedure, shortened: as §4

T1 sequence (O43791 whole entry, looked up, the tested form may be a part): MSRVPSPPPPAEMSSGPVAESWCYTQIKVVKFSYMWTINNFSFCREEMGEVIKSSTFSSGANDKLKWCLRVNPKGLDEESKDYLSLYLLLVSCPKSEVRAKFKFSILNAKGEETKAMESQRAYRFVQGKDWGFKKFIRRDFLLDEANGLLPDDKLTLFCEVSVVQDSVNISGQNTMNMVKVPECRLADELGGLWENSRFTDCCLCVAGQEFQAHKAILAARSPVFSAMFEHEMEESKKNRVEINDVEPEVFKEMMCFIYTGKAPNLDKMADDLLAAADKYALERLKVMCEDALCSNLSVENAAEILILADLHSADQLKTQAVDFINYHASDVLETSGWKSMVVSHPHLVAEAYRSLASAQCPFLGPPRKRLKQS
T1 sequence (P60484 whole entry, looked up, the tested form may be a part): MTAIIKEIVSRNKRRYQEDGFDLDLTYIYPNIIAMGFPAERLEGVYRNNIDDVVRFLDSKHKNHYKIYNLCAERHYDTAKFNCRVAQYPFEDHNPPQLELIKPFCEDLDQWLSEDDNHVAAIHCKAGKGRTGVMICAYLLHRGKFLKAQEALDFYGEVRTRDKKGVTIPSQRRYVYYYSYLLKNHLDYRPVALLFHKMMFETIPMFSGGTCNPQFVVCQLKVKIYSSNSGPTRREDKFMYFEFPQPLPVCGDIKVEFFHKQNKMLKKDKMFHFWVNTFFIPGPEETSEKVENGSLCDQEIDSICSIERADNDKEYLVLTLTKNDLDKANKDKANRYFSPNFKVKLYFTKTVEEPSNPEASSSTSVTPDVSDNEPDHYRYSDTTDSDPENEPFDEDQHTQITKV
Sequence of Speckle-type POZ protein (Homo sapiens) (O43791 whole entry, the tested form may be a part): as the sequence (O43791 whole entry, looked up, the tested form may be a part) above

inhibition [1]: Active
inhibition [2]: inactive
inhibition [3]: inactive
solubility [4]: > 90 µM
inhibition [5]: Dose-dependent effect
ΔTm [6]: 4 °C
ΔTm [7]: 2.7 °C
inhibition [9]: Active
inhibition [10]: inactive
inhibition [13]: Active
inhibition [16]: Dose-dependent effect
ΔTm [17]: 3.1 °C
ΔTm [18]: 3.7 °C
inhibition [19]: inactive
ΔTm [21]: 2.1 °C
inhibition [23]: Dose-dependent effect
Compound: Cc1cccn2c(=O)c3cc(C(=O)NCCN4CCN(C)CC4)c(=N)n(CCc4cccs4)c3nc12
IC50 (NCI-H1299): 10.7 µM
Ratio IC50 [8]: >5
IC50 (HK-2): > 30 µM
IC50 (A498 [11]): 2100 nM
inhibition at 30 µM (A498 [12]): 85%
Ratio IC50 [14]: >5
inhibition (OS-RC-2 [15]): Active
IC50 (Hs 766): 14.5 µM
Ratio IC50 [20]: >5
Ratio IC50 [22]: >5
IC50 (OS-RC-2 [24]): 3.5 µM

Source: ChEMBL document CHEMBL4402603, “Structure-Activity Relationship of SPOP Inhibitors against Kidney Cancer” (J Med Chem, 2020)
